ChEMBL document CHEMBL1132376, “Synthesis, structure-activity relationships, and RARgamma-ligand interactions of nitrogen heteroarotinoids” (J Med Chem, 1999)

How the values were obtained:
[1] = Percent transcriptional activation relative to 9-cis RA in CV-1 cells expressing Retinoic acid receptor RAR gamma; format: functional, Homo sapiens
In short: (§1)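 CV-1 cells were transiently cotransfected with a human RARα/β/γ or mouse RXRα/β/γ expression vector (100 ng), βRARE-tk-CAT reporter (500 ng) and β-gal control (100 ng). Retinoids (10^-10–10^-5 M, 0.1% DMSO) were added 16–18 h later for 24 h, and CAT and β-gal were read by ELISA. Efficacy = maximal activity ÷ 9-cis-RA maximal activity. Triplicates were run in at least two experiments.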

[2] = molecular target: T1, Retinoic acid receptor alpha (Homo sapiens, UniProt P10276); test: Transcriptional activation in CV-1 cells expressing human Retinoic acid receptor alpha; format: functional, cell-based
T1 sequence (P10276 whole entry): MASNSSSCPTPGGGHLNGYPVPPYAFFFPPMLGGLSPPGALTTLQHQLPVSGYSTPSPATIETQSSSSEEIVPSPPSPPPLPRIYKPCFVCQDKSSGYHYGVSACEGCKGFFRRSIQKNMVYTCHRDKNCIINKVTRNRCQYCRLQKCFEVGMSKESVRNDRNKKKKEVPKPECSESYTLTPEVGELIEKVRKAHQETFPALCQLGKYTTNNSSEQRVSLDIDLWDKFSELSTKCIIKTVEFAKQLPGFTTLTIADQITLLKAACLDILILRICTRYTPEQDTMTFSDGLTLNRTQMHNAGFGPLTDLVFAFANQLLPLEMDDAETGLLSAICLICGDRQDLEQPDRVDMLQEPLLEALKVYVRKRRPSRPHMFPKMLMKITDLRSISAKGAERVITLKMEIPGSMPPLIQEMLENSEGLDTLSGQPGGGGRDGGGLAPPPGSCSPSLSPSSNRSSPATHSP
In short: (§2)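 CV-1 cells were cotransfected with a human RAR or mouse RXR subtype vector, βRARE-tk-CAT reporter and β-gal internal control. Retinoids were applied at 10^-10–10^-5 M (0.1% DMSO) for 24 h, then CAT/β-gal was measured by ELISA. Potency is the concentration giving half of the agent's own maximal activity. Triplicates were run in at least two experiments.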

[3] = molecular target: T2, Retinoic acid receptor RXR-beta (Mus musculus, UniProt P28704); test: Transcriptional activation in CV-1 cells expressing Retinoid X receptor RXR beta; format: functional, cell-based; in short: as §2
T2 sequence (P28704 whole entry): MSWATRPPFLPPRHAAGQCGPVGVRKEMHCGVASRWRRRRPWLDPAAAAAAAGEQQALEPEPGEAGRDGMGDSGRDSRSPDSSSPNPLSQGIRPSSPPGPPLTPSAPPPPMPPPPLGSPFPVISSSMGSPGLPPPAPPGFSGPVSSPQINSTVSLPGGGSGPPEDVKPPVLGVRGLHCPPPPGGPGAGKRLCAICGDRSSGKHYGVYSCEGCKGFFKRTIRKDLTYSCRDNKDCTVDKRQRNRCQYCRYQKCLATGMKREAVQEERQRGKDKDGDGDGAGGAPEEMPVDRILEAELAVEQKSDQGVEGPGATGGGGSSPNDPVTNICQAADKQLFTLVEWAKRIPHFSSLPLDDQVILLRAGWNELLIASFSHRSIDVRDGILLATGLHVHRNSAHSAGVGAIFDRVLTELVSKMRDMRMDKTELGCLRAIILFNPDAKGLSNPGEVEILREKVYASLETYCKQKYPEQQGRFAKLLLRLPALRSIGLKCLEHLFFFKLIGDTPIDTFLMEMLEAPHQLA

[4] = molecular target: T3, Retinoic acid receptor RXR-beta (Mus musculus) (UniProt P28704); test: Percent transcriptional activation relative to 9-cis RA in CV-1 cells expressing Retinoid X receptor RXR beta; format: functional, cell-based; in short: as §1
T3 sequence (whole entry): T2 sequence (P28704 whole entry)

[5] = molecular target: T4, Retinoic acid receptor beta (Homo sapiens, UniProt P10826); test: Transcriptional activation in CV-1 cells expressing Retinoic acid receptor RAR beta; format: functional, cell-based; in short: as §2
T4 sequence (P10826 whole entry): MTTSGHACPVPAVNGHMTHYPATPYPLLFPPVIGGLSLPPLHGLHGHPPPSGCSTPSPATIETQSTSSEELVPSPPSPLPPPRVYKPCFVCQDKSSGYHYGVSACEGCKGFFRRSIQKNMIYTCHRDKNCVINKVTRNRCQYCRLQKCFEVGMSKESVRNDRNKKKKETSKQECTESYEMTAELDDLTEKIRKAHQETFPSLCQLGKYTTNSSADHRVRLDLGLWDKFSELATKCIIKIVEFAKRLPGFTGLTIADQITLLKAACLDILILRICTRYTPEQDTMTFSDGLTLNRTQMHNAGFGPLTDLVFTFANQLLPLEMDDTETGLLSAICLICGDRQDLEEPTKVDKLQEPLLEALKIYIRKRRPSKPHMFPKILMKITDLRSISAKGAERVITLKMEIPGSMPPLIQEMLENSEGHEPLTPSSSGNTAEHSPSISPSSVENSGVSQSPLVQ

[6] = Percent transcriptional activation relative to 9-cis RA in CV-1 cells expressing Retinoid X receptor RXR alpha; format: functional, Mus musculus; in short: as §1
SCC-38 = test: Percent of growth inhibition of Cell line SCC-38(Head and Neck) by the compound; format: functional, Homo sapiens
In short: (§3)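 Carcinoma cell lines were seeded at 2000–4000 cells/well and dosed the next day at 10 µM against a DMSO control. After 72 h cells were TCA-fixed, SRB-stained and the dye solubilized in Tris-HCl, then OD was read. Triplicates were averaged, and % inhibition = (1 − treated/control OD) × 100.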

[7] = Transcriptional activation in CV-1 cells expressing Retinoic acid receptor RAR gamma; format: functional, cell-based; details: Homo sapiens; in short: as §2
[8] = molecular target: T5, Retinoic acid receptor RXR-gamma (Mus musculus) (UniProt P28705); test: Percent transcriptional activation relative to 9-cis RA in CV-1 cells expressing Retinoid X receptor RXR gamma; format: functional, cell-based; in short: as §1
T5 sequence (whole entry): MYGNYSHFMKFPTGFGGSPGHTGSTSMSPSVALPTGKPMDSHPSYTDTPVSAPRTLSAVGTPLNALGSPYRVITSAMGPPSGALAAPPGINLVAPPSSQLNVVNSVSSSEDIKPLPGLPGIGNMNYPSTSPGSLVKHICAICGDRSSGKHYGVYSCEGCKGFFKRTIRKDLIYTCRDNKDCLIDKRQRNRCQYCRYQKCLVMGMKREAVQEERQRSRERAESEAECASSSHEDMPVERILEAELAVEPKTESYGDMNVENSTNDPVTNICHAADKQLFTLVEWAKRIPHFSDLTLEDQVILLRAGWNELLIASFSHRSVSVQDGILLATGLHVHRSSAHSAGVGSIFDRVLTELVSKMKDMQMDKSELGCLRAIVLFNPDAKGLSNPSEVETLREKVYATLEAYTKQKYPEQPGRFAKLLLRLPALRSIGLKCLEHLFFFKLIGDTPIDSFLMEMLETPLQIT

Caov-3 cell line = test: Percent of growth inhibition of Cell line Caov-3(Ovarian) by the compound; format: functional, Homo sapiens; in short: as §3
SK-OV-3 = test: Percent of growth inhibition of Cell line SKOV-3(Ovarian) by the compound; format: functional, Homo sapiens; in short: as §3
[9] = molecular target: T6, Retinoic acid receptor RXR-gamma (Mus musculus, UniProt P28705); test: Transcriptional activation in CV-1 cells expressing Retinoid X receptor RXR gamma; format: functional, cell-based; in short: as §2
T6 sequence (P28705 whole entry): T5 sequence (whole entry)

SiHa = test: Percent of growth inhibition of Cell line SiHa (Cervix) by the compound; format: functional, Homo sapiens; in short: as §3
[10] = molecular target: T7, Retinoic acid receptor beta (Homo sapiens) (UniProt P10826); test: Percent transcriptional activation relative to 9-cis RA in CV-1 cells expressing Retinoic acid receptor RAR beta; format: functional, cell-based; in short: as §1
T7 sequence (whole entry): T4 sequence (P10826 whole entry)

CC-1 [11] = test: Percent inhibition of CC-1 cervical cell proliferation; format: functional, Homo sapiens; in short: as §3
SW 954 = test: Percent of growth inhibition of Cell line SW954 (Vulvar) by the compound; format: functional, Homo sapiens; in short: as §3
[12] = The compound was evaluated for Tissue Transglutaminase induction
In short: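 HEL cells ((1–2) × 10^5/mL) were exposed to 10 µM retinoid for 48 h, washed in PBS and sonicated in Tris/NaCl/EDTA/PMSF buffer (pH 7.4). TGase was measured as Ca2+-dependent [14C]putrescine incorporation into N,N-dimethylcasein, counting acid-insoluble radioactivity, with Lowry protein. Efficacy is expressed relative to maximal t-RA activity.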

SCC-2 = test: Percent of growth inhibition of Cell line SCC-2(Head and Neck) by the compound; format: functional, Homo sapiens; in short: as §3
[13] = Transcriptional activation in CV-1 cells expressing Retinoid X receptor RXR alpha; format: functional, cell-based; in short: as §2
SW 962 = test: Percent of growth inhibition of Cell line SW962 (Vulvar) by the compound; format: functional, Homo sapiens; in short: as §3
[14] = molecular target: T8, Retinoic acid receptor alpha (Homo sapiens) (UniProt P10276); test: Percent transcriptional activation relative to 9-cis RA in CV-1 cells expressing Retinoic acid receptor RAR alpha; format: functional, cell-based; in short: as §1
T8 sequence (whole entry): T1 sequence (P10276 whole entry)

CC-1 [15] = test: Percent of growth inhibition of Cell line CC-1(Cervix) by the compound; format: functional, Homo sapiens; in short: as §3

Row | SMILES | EC50 [2] | EC50 [3] | Efficacy [4] | EC50 [5] | Efficacy [8] | EC50 [9] | Efficacy [10] | Induction [12] | EC50 [13] | Efficacy [14] | Efficacy [1] | Efficacy [6] | Inhibition (SCC-38) | Inhibition (Caov-3 cell line) | Inhibition (SK-OV-3) | Inhibition (SiHa) | Inhibition (CC-1 [11]) | Inhibition (SW 954) | Inhibition (SCC-2) | Inhibition (SW 962) | also measured
1 | CC1=C(/C=C/C(C)=C\C=C\C(C)=C\C(=O)O)C(C)(C)CCC1 [ALITRETINOIN] |  |  |  |  |  |  |  |  |  |  |  |  | 24% | 25% | 27% | 25% |  | 35% | 25% | 30% | Inhibition (CC-1 [15]): 15%
2 | C/C(=C/c1ccc(C(=O)O)cc1)c1ccc2c(c1)C(C)(C)CCC2(C)C |  |  |  |  |  |  |  |  |  |  |  |  |  | 15% | 20% |  |  | 30% |  | 20% | 
3 | CCOC(=O)c1ccc(OC(=O)c2ccc3c(c2)C(C)(C)CCN3C(C)C)cc1 | 217 nM | 47 nM | 45% | 41 nM | 47% | 27 nM | 71% | 49 | 12 nM | 59% | 0% | 62% | 25% | 13% | 2% | 25% | 15% | 49% | 24% | 25% | 

Second part, led by results:

Row | EC50 [2] | EC50 [3] | Efficacy [4] | EC50 [5] | Efficacy [8] | EC50 [9] | Efficacy [10] | Induction [12] | EC50 [13] | Efficacy [14] | SMILES | Efficacy [1] | Efficacy [6] | Inhibition (SCC-38) | Inhibition (Caov-3 cell line) | Inhibition (SK-OV-3) | Inhibition (SiHa) | Inhibition (CC-1 [11]) | Inhibition (SW 954) | Inhibition (SCC-2) | Inhibition (SW 962) | also measured
4 | 796 nM | 70 nM | 55% | 92 nM | 52% | 49 nM | 63% | 49 | 102 nM | 64% | CCOC(=O)c1ccc(OC(=O)c2cc3c(cc2C)N(C)CCC3(C)C)cc1 | 103% | 53% | 20% | 10% | 0% | 26% | 20% | 77% | 20% | 80% | EC50 [7]: 6 nM
5 | 1130 nM | 33 nM | 53% | 256 nM | 52% | 20 nM | 64% | 37 | 601 nM | 45% | CCOC(=O)c1ccc(OC(=O)c2ccc3c(c2)C(C)(C)CCN3C)cc1 | 0% | 47% | 20% | 0% | 0% | 40% | 25% | 35% | 20% | 15% | 
